Measured values from ChEMBL document CHEMBL1938318, “Design, synthesis and evaluation of novel molecules with a diphenyl ether nucleus as potential antitubercular agents” (Bioorg Med Chem Lett, 2012).
≈ marks a conversion by molar mass, not a printed value.

What was measured:
[1] = test system: Mycobacterium tuberculosis; assay: Antitubercular activity against Mycobacterium tuberculosis H37Rv after 7 to 11 days by microdilution method; type: functional
Summary of the method: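 M. tuberculosis H37Rv grown in Middlebrook 7H9 with OADC, diluted in 7H9-OADC to 10⁴ CFU/mL and added to serial compound dilutions in 96-well microdilution plates. Incubated at 37 °C in humidified incubator, growth scored visually. MIC = lowest concentration with growth similar to 10 CFU inoculum-only well; isoniazid positive control.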

[2] = Growth inhibition of human HepG2 cells at 20 uM after 48 hrs by MTT assay; type: cell-based; conditions: read-out: GI
Summary of the method: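 Cells seeded at 2500/well, cultured 24 h, then exposed to compound at 20 μM for 48 h. MTT (20 μL of 5 mg/ml stock) added for 2.5 h at 37 °C. Supernatant removed, formazan dissolved in DMSO with 15–20 min shaking, absorbance read at 570 nm. Inhibitory rate is the mean of three independent experiments.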

Structure (SMILES)	MIC [1]	MIC90 [1]	inhibition at 48 h, 20 µM [2]
Cc1ccc(NC(=O)Cc2cccc(Oc3ccccc3)c2)nc1	32 µg/mL (≈ 101 µM)	8 µg/mL (≈ 25.1 µM)	12.2%
O=C(Cc1cccc(Oc2ccccc2)c1)Nc1cccc(Cl)c1	32 µg/mL (≈ 94.7 µM)	16 µg/mL (≈ 47.4 µM)	7.95%
O=C(Cc1cccc(Oc2ccccc2)c1)Nc1ccc(Br)cc1	64 µg/mL (≈ 167 µM)	16 µg/mL (≈ 41.9 µM)	15.7%
O=C(Cc1cccc(Oc2ccccc2)c1)Nc1ccc(Cl)c(Cl)c1	4 µg/mL (≈ 10.7 µM)		7%
O=C(Cc1cccc(Oc2ccccc2)c1)Nc1ccc(F)c(F)c1	32 µg/mL (≈ 94.3 µM)	8 µg/mL (≈ 23.6 µM)	26.7%
O=C(Cc1cccc(Oc2ccccc2)c1)Nc1ccc(Br)cc1Cl	32 µg/mL (≈ 76.8 µM)	16 µg/mL (≈ 38.4 µM)	12.8%
N#Cc1ccccc1NC(=O)Cc1cccc(Oc2ccccc2)c1	32 µg/mL (≈ 97.5 µM)		19.1%
O=C(Cc1cccc(Oc2ccccc2)c1)Nc1ccc(C(F)(F)F)cc1	32 µg/mL (≈ 86.2 µM)	8 µg/mL (≈ 21.5 µM)	10.3%
O=C(Cc1cccc(Oc2ccccc2)c1)Nc1ccc(OC(F)(F)F)cc1	32 µg/mL (≈ 82.6 µM)	16 µg/mL (≈ 41.3 µM)	4.71%
COc1ccc(NC(=O)Cc2cccc(Oc3ccccc3)c2)c(OC)c1	32 µg/mL (≈ 88.1 µM)		4.11%
O=C(Cc1cccc(Oc2ccccc2)c1)Nc1cccc([N+](=O)[O-])c1	32 µg/mL (≈ 91.9 µM)	16 µg/mL (≈ 45.9 µM)	0.95%
O=C(Cc1cccc(Oc2ccccc2)c1)Nc1ccc([N+](=O)[O-])cc1	32 µg/mL (≈ 91.9 µM)	8 µg/mL (≈ 23 µM)	36.4%
O=C(Cc1cccc(Oc2ccccc2)c1)Nc1cccc2ccccc12	64 µg/mL (≈ 181 µM)	32 µg/mL (≈ 90.5 µM)	3.31%
O=C(Cc1cccc(Oc2ccccc2)c1)NC(c1ccccc1)c1ccccc1	32 µg/mL (≈ 81.3 µM)	8 µg/mL (≈ 20.3 µM)	4.84%
COc1ccc2nc(NC(=O)Cc3cccc(Oc4ccccc4)c3)sc2c1	16 µg/mL (≈ 41 µM)	8 µg/mL (≈ 20.5 µM)	4.29%
O=C(Cc1cccc(Oc2ccccc2)c1)Nc1nccs1	32 µg/mL (≈ 103 µM)	16 µg/mL (≈ 51.6 µM)	39.9%
O=C(Cc1cccc(Oc2ccc(Cl)cc2)c1)Nc1cccc(Cl)c1	32 µg/mL (≈ 86 µM)	16 µg/mL (≈ 43 µM)	27.1%
O=C(Cc1cccc(Oc2ccc(F)cc2)c1)Nc1cccc(Cl)c1	32 µg/mL (≈ 89.9 µM)	16 µg/mL (≈ 45 µM)	23.5%
O=C(Nc1cccc(Cl)c1)c1cccc(Oc2ccccc2)c1	32 µg/mL (≈ 98.8 µM)	16 µg/mL (≈ 49.4 µM)	7.07%
O=C(CCc1cccc(Oc2ccccc2)c1)Nc1cccc(Cl)c1	32 µg/mL (≈ 91 µM)	16 µg/mL (≈ 45.5 µM)	25.1%
O=C(CCCc1cccc(Oc2ccccc2)c1)Nc1cccc(Cl)c1	32 µg/mL (≈ 87.5 µM)	16 µg/mL (≈ 43.7 µM)	
O=C(Nc1cccc(Cl)c1)c1ccc(Oc2ccccc2)cc1	32 µg/mL (≈ 98.8 µM)	16 µg/mL (≈ 49.4 µM)	29.2%
NNC(=O)c1ccncc1 [ISONIAZID]	0.0625 µg/mL (≈ 0.456 µM)	0.0625 µg/mL (≈ 0.456 µM)	3.51%
